An excerpt weighted towards active compounds, which were near 4% of everything screened.
CHO parental Ca = ATP-evoked calcium signal inhibitors, parental CHO, primary screen, counter-screen for OX1R antagonist project, cell-based, fluorescence, Fluo-8 calcium dye | hit rate 0.63% among 330,000 | inhibition, % at 5.6 µM | parental CHO-K1, ATP-induced calcium, Fluo-8 fluorescence;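 active = inhibition above that plate's mean sample inhibition plus 3 SD, cut at about 26% in these data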;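 also: 0% = ATP-challenged DMSO wells and 100% = DMSO wells without ATP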
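Material – parental CHO cells · Reagent – ATP stimulus · Compound – single nominal dose of 5.6 µM per compound · Detection – Fluo-8 fluorescence · Read-out basis – percent inhibition of calcium signal · Controls – ATP-challenged DMSO wells low, unchallenged DMSO wells high · Repeats – no replicates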
TAAR1 agonist = human TAAR1 agonists, primary screen, Fluo-8 calcium fluorescence, CHO RD-HGA16 cells; activation, % at 3 µM; vehicle wells 0%, saturating PEA agonist 100%; hit rate 0.99% among 360,000; Trace amine-associated receptor 1 (Homo sapiens), Q96RJ0;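 active = activation above the mean activation of all test compounds in the run plus 3 SD, cut at about 38% in these data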
Target sequence (Q96RJ0 whole entry, looked up): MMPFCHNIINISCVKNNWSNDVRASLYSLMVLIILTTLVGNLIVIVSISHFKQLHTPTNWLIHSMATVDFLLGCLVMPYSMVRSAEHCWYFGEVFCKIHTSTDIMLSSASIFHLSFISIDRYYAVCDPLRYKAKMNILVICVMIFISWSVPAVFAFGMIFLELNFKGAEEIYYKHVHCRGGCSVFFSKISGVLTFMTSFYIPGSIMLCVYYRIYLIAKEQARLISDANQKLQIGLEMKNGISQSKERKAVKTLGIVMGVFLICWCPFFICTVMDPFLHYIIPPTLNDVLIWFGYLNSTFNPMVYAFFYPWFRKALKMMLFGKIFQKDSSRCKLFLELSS
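Signal – calcium-sensitive Fluo-8 signal, excitation 470-495, emission 515-575 nm · System – RD-HGA16 (CHO) cells co-expressing Gα16 and hTAAR1 · Incubation – 17-24 h seeding, 75 min 37 °C dye, 30 min RT · Compound dosing – 3 µM single concentration · Repeats – no replicates (n 1)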
TAAR1 antag = human TAAR1 antagonists, primary screen, Fluo-8 calcium fluorescence, CHO RD-HGA16 cells | Trace amine-associated receptor 1 (Homo sapiens), Q96RJ0 | antagonist | inhibition, % at 3 µM | hit rate 1.5% among 360,000;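 active = inhibition above a per-plate cutoff, the mean inhibition of test compounds on that plate plus 3 SD, cut at about 49% in these data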;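 also: 0% = DMSO plus EC80 beta-PEA response and 100% = DMSO alone without agonist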
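Assay system: CHO-derived RD-HGA16 cells stably expressing human TAAR1 plus Gα16. Timing: 140 s kinetic read after compound, 140 s after agonist. Technique: kinetic Fluo-8 calcium fluorescence measurement. Measure: % inhibition of agonist calcium response.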
OX1R antag-1 = OX1R (HCRTR1) antagonists, primary screen, fluorescence, CHO/OX1R cells, Fluo-8 calcium, orexin A | Orexin/Hypocretin receptor type 1 (Homo sapiens), O43613 | Fluo-8 calcium fluorescence | inhibition, % at 5 µM | AID 434989, 2010 | hit rate 0.43% among 330,000;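 active = inhibition above its plate's threshold, mean inhibition of all tested compounds on the plate plus 3 SD, cut at about 37% in these data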;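 also: 0% = orexin A challenge wells and 100% = SB-334867-A antagonist wells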
OX1R antag-2 = antagonists of human orexin 1 receptor (OX1R) | inhibition, % at 6.6 µM | hit rate 1.8% among 330,000 | OX1R-expressing cells, FRET antagonist read-out | Orexin/Hypocretin receptor type 1 (Homo sapiens), O43613; in the data active = inhibition mostly above about 38%, no sharp cut-off; inactive = mostly below about 40%;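 also: 0% = agonist challenge alone and 100% = reference antagonist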
TAAR1 ag confirm = human TAAR1 agonists, retest of hits, confirmation, Fluo-8 calcium fluorescence, CHO RD-HGA16 cells; shares compounds with TAAR1 agonist; scaled: DMSO 0%, maximal phenethylamine 100%; activation, % at 3 µM; hit rate 82% among 2,400; AID 651783, 2012;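 active = activation above a cutoff set at the run's mean compound activation plus 3 SD, cut at about 39% in these data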
Ga16 ag counter = nonselective calcium mobilization agonists, CHO-Ga16 cells, counter-screen for hTAAR1 agonist project, cell-based, fluorescence, CHO-Ga16 parental line; shares compounds with TAAR1 agonist; Fluo-8 calcium fluorescence; normalized to maximal ATP response, DMSO zero; activation, % at 3 µM; hit rate 50% among 2,400; AID 651787, 2012;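 active = activation above the run cutoff, the mean activation over all tested wells plus 3 SD, cut at about 12% in these data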;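 also: 0% = DMSO wells and 100% = maximal ATP response on the peak over basal ratio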
TAAR1 desens = TAAR1 desensitization by agonist hits, confirmation, counter-screen for TAAR1 agonist project, cell-based, fluorescence, tachyphylaxis; shares compounds with TAAR1 agonist; CHO RD-HGA16 hTAAR1, Fluo-8 calcium, beta-PEA response inhibition; inhibition, % at 3 µM; hit rate 46% among 2,400; AID 651951, 2012;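 active = inhibition above the run cutoff, the mean inhibition of all test compounds plus 3 SD, cut at about 49% in these data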;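 also: beta-PEA stimulus applied at its EC80; loss of beta-PEA calcium signal after compound pretreatment read as receptor desensitization; 0% = DMSO with beta-PEA at EC80 and 100% = DMSO alone without agonist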
Ga16 nonsel ant = inhibition of ATP-evoked calcium response in CHO-Ga16 cells, counter-screen for TAAR1 agonist project, cell-based, fluorescence; shares compounds with TAAR1 agonist; CHO-Ga16 ATP-induced calcium, Fluo-8 fluorescence; inhibition, % at 3 µM; hit rate 39% among 2,400;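 active = inhibition above the plate's mean compound inhibition plus 3 SD, computed per plate, cut at about 22% in these data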;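 also: 0% = EC80 ATP with DMSO and 100% = DMSO wells without ATP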
An asterisk follows results filed as active; / = not tested or not shown.

SMILES	CHO parental Ca	TAAR1 agonist	TAAR1 antag	OX1R antag-1	OX1R antag-2	TAAR1 ag confirm	Ga16 ag counter	TAAR1 desens	Ga16 nonsel ant
O=C(Cc1ccccc1)NC(=S)Nc1cccc(C(F)(F)F)c1	1	55*	43	-10	-9	33	15*	38	18
COc1ccccc1Nc1nc(-c2sc(NC(=O)c3ccco3)nc2C)cs1	-15	13	45	-21	27	/	/	/	/
CC1(c2ccc(OC(F)F)cc2)NC(=O)N(CC(=O)Nc2cccc(F)c2)C1=O (stereo not given)	53*	138*	98*	67*	11	120*	84*	97*	72*
OC(c1ccccc1)(c1ccccc1)C1CCN(CCCOc2cc(F)cc(F)c2)CC1	/	49*	33	/	/	35	32*	49*	46*
CC(C)Cc1ccc(C(C)C(=O)Nc2cccnc2)cc1 (stereo not given)	69*	84*	63*	90*	20	126*	65*	79*	43*
c1ccc(CCNc2c3c(nc4ncnn24)CCC3)cc1	-3	62*	9	-6	13	90*	7	38	6
O=C(NCCc1ccc(F)cc1)c1coc(=O)c(Br)c1	-1	68*	35	-3	18	66*	1	16	8
O=C(Nc1nc2ccccc2s1)c1ccc(OCC2CCCO2)cc1 (stereo not given)	-23	15	28	-20	12	/	/	/	/
COCCNC(=S)N(C)[C@H]1C[C@H]2c3[nH]c4c(-c5ccccc5)cccc4c3CCN2C(=O)[C@H]1[C@H](C)O	/	3	-2	/	/	/	/	/	/
Oc1ccc(N2CCN(c3ncnc4sc(-c5ccccc5)cc34)CC2)cc1	/	-1	12	/	/	/	/	/	/
CCN(c1ccccc1)S(=O)(=O)c1ccc(C(=O)NCC(c2ccccc2OC)N2CCCC2)cc1 (stereo not given)	/	46*	15	/	/	60*	13*	26	25*
Cn1c(CN2CCN(C(=O)c3ccc(F)cc3)CC2)nc2cc([N+](=O)[O-])ccc21	14	3	-15	0	28	/	/	/	/
CC(=O)C1=CCC(c2ccc(Cl)cc2)N(S(=O)(=O)c2ccc(C)cc2)C1 (stereo not given)	/	2	14	/	/	/	/	/	/
CCCCN(C)CCC(=O)Nc1ccc2c(c1)CCC2	-3	44*	9	-43	11	69*	1	16	-1
Brc1cccc(CN2CCN(c3ncc(Cc4ccccc4)cn3)CC2)n1	/	1	-18	/	/	/	/	/	/
O=C(Nc1ccccc1F)c1ccc(CNS(=O)(=O)c2cccc(C(F)(F)F)c2)cc1	69*	46*	40	-14	6	29	16*	26	18
O=c1[nH]ncc(N/N=C\c2cccs2)c1Cl	2	/	/	9	37	/	3	/	7
Cc1ccc(C(=O)Nn2c(O)c(C=C3N=c4ccccc4=N3)sc2=S)cc1	-2	54*	35	-28	14	52*	3	59*	23*
Cn1c(=O)c(N)c2c3c(c(Br)ccc31)C(=O)c1ccccc1-2	-10	84*	36	-5	21	7	21*	33	35*
Cn1c(N)c(C(=O)Nc2ccccc2F)sc1=S	-7	2	3	-14	6	/	/	/	/
Cc1ccc2c(c1)c1c3n2CCN(C(=O)C2CC2)C3CCC1 (stereo not given)	-25	-1	-11	-28	12	/	/	/	/
CCCN1C(=O)S/C(=C\c2ccc(N3CCOCC3)o2)C1=O	-16	56*	40	-24	15	60*	53*	45	44*
Cc1ccc(Nc2nc(C)c(CCC(C)C)c(=O)[nH]2)cc1	-21	2	14	-15	-2	/	/	/	/
CSc1ccc(S(=O)(=O)NCC(=O)OCC(=O)N(C)C2CCCCC2)cc1[N+](=O)[O-]	-19	1	0	-27	39	/	/	/	/
CCCCN(CCCC)Cc1cc(=O)oc2cc(OC)c(Cl)cc12	/	12	-9	/	/	/	/	/	/
SMILES	CHO parental Ca	TAAR1 agonist	TAAR1 antag	OX1R antag-1	OX1R antag-2	TAAR1 ag confirm	Ga16 ag counter	TAAR1 desens	Ga16 nonsel ant
Cc1sc(NC(=O)C2CCCCC2C(=O)O)c(C(N)=O)c1-c1ccc(C(C)(C)C)cc1 (stereo not given)	-5	67*	46	-18	43	43*	20*	40	13
CN(C)C(=S)c1ccccc1	-5	0	-6	-9	6	/	/	/	/
COc1ccc(C2CC(=O)C(c3cccc(OC)c3)=CN2Cc2ccccc2)cc1 (stereo not given)	/	-1	8	/	/	/	/	/	/
CC(C)(C)N(Cc1ccccc1)C(=O)COC(=O)C1CC1	-8	0	-14	-21	11	/	/	/	/
COc1ccc(C2CC(=O)C(c3ccc(C#N)cc3)=CN2Cc2ccccc2)cc1 (stereo not given)	/	3	18	/	/	/	/	/	/
CCOCCCNCC(=O)Nc1ccc(S(=O)(=O)NC(C)CC)cc1 (stereo not given)	-7	8	-25	-20	-2	/	/	/	/
Cc1ccc(C(=O)N/C(=C/c2ccco2)C(=O)OCN2C(=O)c3ccccc3C2=O)cc1	-16	3	7	-20	9	/	/	/	/
CCC(C)[C@H](NC(=O)N1CC(=O)Nc2ccccc21)C(=O)N1CCC(C(=O)O)CC1 (stereo not given in full)	0	2	-27	-3	14	/	/	/	/
O=C(O)c1ccc(N/N=C/C=C/c2ccccc2[N+](=O)[O-])cc1	9	66*	48	9	-2	51*	21*	53*	36*
COc1ccc(/C=C/C(=O)OCC(=O)N2CC(=O)Nc3ccccc32)cc1	-9	1	-9	-11	25	/	/	/	/
CC(C)CNS(=O)(=O)c1cc2c3c(c1)CCC(=O)N3CCC2	-22	0	-19	-21	8	/	/	/	/
CCn1c(=N)c(C(=O)NC)cc2c(=O)n3cccc(C)c3nc21	/	9	1	/	/	/	/	/	/
Fc1ccccc1C1CCN(Cc2nc(CC3CC3)no2)C1 (stereo not given)	-25	48*	-8	-15	21	62*	3	-3	2
COc1ccccc1CCNC(=O)C1CCCO1 (stereo not given)	1	43*	13	-2	2	73*	2	30	5

Screening data (PubChem BioAssay)
